The source of these data is ChEMBL document CHEMBL1122739, “Potential inhibitors of nucleotide biosynthesis. 2. Halomethyl ketone derivatives of pyrimidine nucleosides” (J Med Chem, 1984).

For one data set, the system named is L1210. The data set is described as follows: Concentration that produces 50 % inhibition of proliferation of L1210 cells in suspension culture in 48 h,. Particulars: Mus musculus, L1210, 48 h; read-out: I50. Type of data set: functional, cell-based. The gist of the method:
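L1210 cells grown in suspension culture for 48 h with compound. I50 is the concentration giving 50% inhibition of proliferation relative to control growth.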

Data set [1] is described as follows: Ratio of the cytotoxic concentrations (I50''s) against H.Ep.-2 and L1210 cells. Type of data set: functional.
A short description of data set [2]: Half-life period determined in water at room temperature. Type of data set: ADME.
Another data set has as its system HEp-2. The data set is described as follows: Concentration that produces 50 % inhibition of cloning of H.Ep.-2 cells in suspension culture, over a 12-day period. Particulars: Homo sapiens, HEp-2, 288 h; read-out: I50. Type of data set: functional, cell-based. In outline:
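H.Ep.-2 cells tested by cloning over a 12-day period. I50 is the concentration giving 50% inhibition of colony formation relative to untreated control growth.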

Data set [3] relates to Mus musculus. As to the kind of experiment: Activity against P388 leukemia was determined in vivo. The percent increase in life span at a compound dose of 25 mg/kg. Type of data set: functional. In outline: (§1)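 P388 leukemia in vivo; dosing given as a single injection on days 1-5. Read-out is the percent increase in life span relative to untreated controls.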
The test system of data set [4] is Mus musculus. The data set is described as follows: Activity against P388 leukemia was determined in vivo. The percent increase in life span at a compound dose of 100 mg/kg. Type of data set: functional. In outline:
as §1

Data set [5] relates to Mus musculus. The data set is described as follows: Activity against P388 leukemia was determined in vivo. The percent increase in life span at a compound dose of 12.5 mg/kg. Type of data set: functional. The gist of the method:
as §1

Data set [6] deals with Mus musculus. The data set is described as follows: Activity against P388 leukemia was determined in vivo. The percent increase in life span at a compound dose of 50 mg/kg. Type of data set: functional. The gist of the method: as §1
Data set [7] can be described thus: Ratio of the cytotoxic concentrations (I50's) against H.Ep.-2 and L1210 cells. Type of data set: functional.
The test system of data set [8] is Mus musculus. As to the kind of experiment: Activity against P388 leukemia was determined in vivo. The percent increase in life span at a compound dose of 200 mg/kg. Type of data set: functional. In outline:
as §1

pIC50: −log10 of the molar value.

One may read the half-life as the time needed for the level to fall by half in the phase considered. Higher therefore signals slow decline. The term ILS denotes how much longer treated animals lived than controls. A higher ILS goes with a large benefit in survival. For `Cc1cn(C2CC(O)C(CCC(=O)CI)O2)c(=O)[nH]c1=O` (stereo not given), the results for the pIC50 with L1210 and in the data set with HEp-2 were 4.70 and 4.77, respectively. The Ratio in data set [1] came out at 16. In data set [2], this molecule showed a half-life of 4 h. Moreover, the ILS at 25 mg/kg with Mus musculus [3] was 16%.

For the molecule `Cc1cn(C2CC(O)C(C(=O)Nc3ccc(C(=O)CCl)cc3)O2)c(=O)[nH]c1=O` (stereo not given), the figures for the pIC50 with L1210 and in the data set on HEp-2 were 4.55 and 4.52, respectively. Further, the Ratio in [1] is listed as 14. The molecule also returned a half-life in [2] above 52 h. This molecule also came in with an increase in life span (ILS) at 100 mg/kg with Mus musculus [4] of 14%.

For `Cc1cn(C2CC(O)C(CCC(=O)CBr)O2)c(=O)[nH]c1=O` (stereo not given), the pIC50 in the data set on L1210 was 3.96; with HEp-2, 4.26. The Ratio in data set [1] was determined as 16. In [2], this molecule gave a half-life of 1.8 h. The increase in life span (ILS) at 12.5 mg/kg in the data set with Mus musculus [5] was 16%.

Turning to `Cc1cn(C2CC(O)C(CCC(=O)CCl)O2)c(=O)[nH]c1=O` (stereo not given), the pIC50 with L1210 was 4.18; in the data set with HEp-2 it was 4.60. Besides, the half-life in data set [2] was above 52 h. In the data set with Mus musculus [6], the ILS at 50 mg/kg came out at 10%. Besides, in [7], the Ratio is given as 10.

As for `Cc1cn(C2CC(O)C(CNC(=O)c3ccc(C(=O)CBr)cc3)O2)c(=O)[nH]c1=O` (stereo not given), the pIC50 in the data set with L1210 is below 4.15; in the data set on HEp-2, below 4.40. Besides, in data set [1], the Ratio is recorded as 15. Moreover, the half-life in data set [2] was 1 h. For the same molecule, in the data set with Mus musculus [6], the increase in lifespan (ILS) at 50 mg/kg is 15%.

In the case of `Cc1cn(C2CC(O)C(C(=O)Nc3ccc(C(=O)CBr)cc3)O2)c(=O)[nH]c1=O` (stereo not given), the values for the pIC50 in the data set on L1210 and in the data set on HEp-2 were 5.22 and 4.92, respectively. Moreover, the Ratio in [1] is reported as 38. The same molecule had a half-life in data set [2] of 4 h. In the data set on Mus musculus [8], this molecule gave an ILS at 200 mg/kg of 38%.

For `Cc1cn(C2CC(O)C(C(=O)Nc3ccc(C(=O)CI)cc3)O2)c(=O)[nH]c1=O` (stereo not given), the pIC50 was 5.10 with L1210 and 4.54 in the data set with HEp-2. The Ratio in [1] came out at 5. For the same molecule, the half-life in data set [2] was 13 h. In the data set with Mus musculus [3], this molecule returned an increase in life span (ILS) at 25 mg/kg of 5%.
